Rows were chosen to be rich in hits. Some 3% of all compounds tested hit in one or more screens of this group.
T cruzi inh: inhibitors of intracellular T. cruzi growth, primary screen, luminescence, NIH3T3 host cells; T. cruzi beta-gal in NIH3T3, 90 h; inhibition, % (no concentration beside the values); actives 1.4% (n = 300,000); AID 1885, 2009;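 active = mean inhibition across valid replicates above about 55%, limit read from the data; inconclusive = mean below that limit but half or more replicates reach it; inactive = mean below it, under half of replicates reach it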;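 note: signal also drops with host cell toxicity which is not excluded here; 0% = plate median of DMSO wells and 100% = zero luminescence signal; higher percent means less beta-gal luminescence so fewer parasites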
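System: Mouse NIH/3T3 fibroblasts infected with β-gal-expressing T. cruzi Tulahuen C4 | Quantity: NIH/3T3 cells, 5,000 per well | Reagent: 5000 reporter trypomastigotes per well | Dosing: Compound pinned at 50 nL/well, DMSO | Schedule: 3 h host attachment, then at least 90 h co-culture | Detection: GalScreen luminescence, 60 min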
HIF act: HIF pathway transcriptional activators, primary screen, cell-based, U2OS HRE-luciferase, luminescence; activation, % at 7.5 µM (by protocol); U2OS HRE-luciferase reporter; normalized: DMSO 0%, desferrioxamine 100%; actives 0.32% (n = 300,000);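 active = mean activation of at least 10% of the iron chelator positive control signal, with at least half of replicates also reaching 10%; inconclusive = mean and replicate majority disagree about reaching 10%; inactive = mean and most replicates under 10%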
CendR NRP1 mod: modulators of CendR peptide binding to NRP-1, primary screen, biochemical, fluorescence polarization, uHTS; actives 0.85% (n = 360,000); inhibition, % at 25 µM; AID 602438, 2012; FAM-RPARPAR peptide binding to NRP-1;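 active = inhibition or corrected inhibition above about 18%, plus a signal ratio from 0.5 to 1.5, limit read from the data, passing the limit was not always enough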
Target sequence (O14786 whole entry, looked up): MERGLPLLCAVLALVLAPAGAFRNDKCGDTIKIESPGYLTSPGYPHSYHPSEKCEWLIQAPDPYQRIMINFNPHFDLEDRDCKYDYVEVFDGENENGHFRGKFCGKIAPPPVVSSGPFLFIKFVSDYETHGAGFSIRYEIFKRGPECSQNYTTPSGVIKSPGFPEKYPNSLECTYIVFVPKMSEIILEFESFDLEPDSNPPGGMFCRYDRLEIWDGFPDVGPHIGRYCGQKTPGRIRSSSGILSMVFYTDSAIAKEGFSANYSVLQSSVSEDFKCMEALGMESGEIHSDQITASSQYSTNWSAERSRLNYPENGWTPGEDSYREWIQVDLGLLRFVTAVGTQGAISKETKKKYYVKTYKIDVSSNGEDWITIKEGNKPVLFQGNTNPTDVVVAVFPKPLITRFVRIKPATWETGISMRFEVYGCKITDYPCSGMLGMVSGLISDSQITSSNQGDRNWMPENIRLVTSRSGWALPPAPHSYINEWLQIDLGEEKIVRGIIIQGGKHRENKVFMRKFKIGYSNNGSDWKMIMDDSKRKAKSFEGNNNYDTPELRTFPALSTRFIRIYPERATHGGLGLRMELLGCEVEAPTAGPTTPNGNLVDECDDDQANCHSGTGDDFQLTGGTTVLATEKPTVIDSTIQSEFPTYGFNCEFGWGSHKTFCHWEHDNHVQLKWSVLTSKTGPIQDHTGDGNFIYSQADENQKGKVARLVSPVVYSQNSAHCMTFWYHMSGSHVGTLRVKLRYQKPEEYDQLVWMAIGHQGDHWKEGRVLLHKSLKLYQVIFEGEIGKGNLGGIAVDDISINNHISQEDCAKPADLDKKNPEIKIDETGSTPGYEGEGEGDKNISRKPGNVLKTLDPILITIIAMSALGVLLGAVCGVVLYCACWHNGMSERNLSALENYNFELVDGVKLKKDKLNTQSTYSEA
CR mimetic SO: reduction of superoxide in aged yeast, primary screen, HTS. superoxide response (% of plate mean), % at 10 µM. S. cerevisiae aged cells, superoxide DHE fluorescence; active compounds read low. actives 0.18% (n = 330,000);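 active = superoxide response under a set limit, about three screen SD below normal, cut at about 65% in these data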;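 note: yeast aged for seven days with compound at 30 °C before DHE staining; 100% = average MFI of all compound-treated wells on the plate with controls excluded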
AI-2 QS mod: Vibrio harveyi AI-2 quorum sensing modulators, primary screen, JMH597 strain, luminescence/OD600 ratio; Vibrio harveyi JMH597 AI-2 luminescence/OD600 ratio, 9 h; active compounds read low; strain lacks LuxN and CqsS sensors; 0 = neutral-control median; activity change, % at 7.5 µM; actives 0.4% (n = 300,000); in the data active = activity change below about -75%, passing the limit was not always enough; inconclusive = no clear call, values can overlap the other calls;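 note: luminescence divided by OD600 gain over 9 h not by final OD600 alone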
V-ATPase pHluor: regulators of yeast V-ATPase proton pumping, primary screen, pHLuorin cytosolic pH fluorescence. S. cerevisiae. response, % at 10 µM. actives 0.37% (n = 350,000); in the data active = response mostly above about 7.3%, no sharp cut-off; inactive = mostly below about 5.4%; note: actives read high
An asterisk follows results filed as active; ? = inconclusive; / = no result shown.

SMILES	T cruzi inh	HIF act	CendR NRP1 mod	CR mimetic SO	AI-2 QS mod	V-ATPase pHluor
O=c1[nH]c(SCc2cccc(Cl)c2)nc2c1CCCC2	-8.2	0.1	17.1	101.7	/	-1.5
CCCCn1c(N)c(N(CC(C)C)C(=O)c2ccc(C)o2)c(=O)[nH]c1=O	/	/	-2.1	90.2	/	1.4
O=C(/C(Br)=C/Nc1cc(Cl)ccc1Cl)C(F)(F)F	-22.0	-0.3	-13.4	105.3	-2.4	1.1
NCCCC[C@H]1CNC(=O)C(=O)N1CC1CCCCC1	-26.2	-0.4	18.3*	93.9	-1.4	1.9
CCn1c(C)cc(/C=C2/NC(=O)N(Cc3ccccc3F)C2=O)c1C	9.2	0.0	-16.6	89.0	1.8	2.0
O=S(=O)(c1cccc(C(F)(F)F)c1)N1CCN(C(=S)NCc2ccco2)CC1	-7.4	-0.2	-21.6	78.3	6.9	0.2
O=C(N/N=C/c1cc(O)ccc1Br)c1cccnc1	-27.3	13.6*	-11.4	99.9	?	0.6
Cc1ccc(Nc2c(-c3ccccc3O)nc3ncccn23)cc1	14.2	-0.1	25.3*	97.2	5.7	3.4
O=C(NCc1ccc2c(c1)OCO2)c1c(O)c2cccc3c2n(c1=O)CCC3	9.0	0.1	8.7	94.9	20.5	30.4*
O=C(/C=C/c1ccc2c(c1)OCO2)Nc1cccnc1	1.9	11.2*	-2.0	98.9	20.5	-0.9
O=C(Oc1ccc2c(-c3ccccc3)cc(=O)oc2c1)C1CCCCC1	4.6	0.2	7.5	102.3	6.9	-2.2
CC(=O)C1=C(O)C(=O)N(c2cc(C(C)(C)C)on2)C1c1ccc(Br)cc1 (stereo unspecified)	4.7	0.0	-10.8	152.7	35.1	2.8
COCC(C)n1c(SCc2ccc(OC)c(F)c2)nc2ccccc2c1=O (stereo unspecified)	58.9*	-0.9	10.3	/	29.5	2.0
O=C(COc1cccc2ccccc12)NCc1cccnc1	10.4	0.1	-6.0	98.9	25.9	-1.2
O=C(CC1NC(=O)NC1=O)Nc1ccccc1 (stereo unspecified)	-21.3	-0.3	26.9*	102.3	24.1	-3.8
CCOc1ccccc1NC(=O)COc1ccc2c(c1)OCO2	11.7	13.9*	2.7	107.0	3.8	-1.2
CCCCN(CC)S(=O)(=O)c1ccc(C(=O)N(CCCN(C)C)c2nc3cc(C)cc(C)c3s2)cc1	67.5*	0.8	-6.5	127.5	10.5	-4.8
O=C(COc1ccccc1Br)c1ccc(O)cc1O	-19.9	0.0	-5.5	98.0	4.4	0.5
CC(C)(C)C(=O)CSc1nc2c(c(-c3cccs3)c1C#N)CCC2	35.2	-0.4	-1.0	116.1	15.8	5.7
Cc1ccc(S(=O)(=O)N2CCC(C(=O)Nc3ccc(S(=O)(=O)N4CCCC4)cc3)CC2)cc1	26.0	-0.3	3.2	133.3	42.1	-2.6
Cn1c(=O)cc(Nc2ccccc2)[nH]c1=O	9.6	0.4	3.3	101.7	-0.5	-3.0
Cc1ncc2c(n1)-c1cc(F)ccc1SC2	?	-1.4	10.2	95.5	16.2	-0.3
CCOC(=O)Cn1c(C)[n+](CC(=O)c2ccccc2)c2ccccc21	9.9	-0.3	0.9	65.5*	9.3	-2.8
CNc1nc(N/N=C/c2cc3c(cc2[N+](=O)[O-])OCO3)nc(Nc2ccccc2)n1	71.5*	-8.5	-18.6	135.4	9.0	-1.0
CCc1cccc2c(C(=O)COC(=O)c3ccccc3)c[nH]c12	4.6	3.7	5.9	108.0	-0.4	-4.5
SMILES	T cruzi inh	HIF act	CendR NRP1 mod	CR mimetic SO	AI-2 QS mod	V-ATPase pHluor
CCOCCCn1c(C)nc2c(c1=O)c1nc3ccccc3nc1n2-c1ccc2c(c1)OCCO2	3.3	-0.2	/	104.0	-1.0	/
O=C1OC2(CCCC2)OC(=O)C1=Cc1c[nH]c2ccccc12	2.8	-0.1	-12.3	91.6	30.2	2.5
COc1ccc(N=Nc2ccc(O)c3ncccc23)cc1	45.8	91.6*	-1.1	102.6	-5.8	0.5
C=C(C)c1cccc(C(C)(C)NC(=O)NC2CCN(Cc3ccccc3)CC2)c1	55.0*	-0.7	18.8	102.7	10.1	-3.5
CCCS(=O)(=O)N1CCN(C(=O)c2cccnc2)CC1	11.5	-0.3	7.2	84.8	26.2	-1.0
Cc1cc(C)cc(Nc2ccc([N+](=O)[O-])nc2[N+](=O)[O-])c1	67.2*	0.3	7.3	108.7	17.7	-1.6
CN(Cc1ncc[nH]1)C(=O)CC1C(=O)NCCN1Cc1c(F)cccc1Cl (stereo unspecified)	-3.5	-0.3	22.8*	111.7	-2.7	0.6
Cc1ccc(-c2csc(CC(N)=O)n2)cc1	-21.8	0.5	4.2	94.2	1.7	-1.5
CC(C)(C)c1ccc(C(=O)C2CCCN(C(=O)CN3CCCC3=O)C2)cc1 (stereo unspecified)	-1.5	0.4	-2.6	111.0	16.1	-4.2
Cc1ccc(Cl)cc1Nc1nc(-c2sc(NC(=O)c3ccco3)nc2C)cs1	16.8	-1.5	-34.2	/	16.8	1.3
O=C(Cn1ccc([N+](=O)[O-])n1)N1CCc2ccccc21	14.1	0.1	0.9	112.6	38.0	-3.2
COc1cccc(N=Nc2ccc(O)c3ncccc23)c1	34.4	6.7	17.4	92.7	33.1	4.0
CCCCCn1c(N)c(-c2nc3ccccc3s2)c2c([N+](=O)[O-])nn(C)c(=O)c21	59.2*	-0.5	11.2	107.5	7.0	0.4
COc1ccc(CC(=O)Oc2ccc(C(C)C)cc2)cc1S(=O)(=O)N1CCOCC1	-2.7	-0.1	-0.6	105.1	4.3	24.7*
CCOC(=O)c1c2ccc(OCC(=O)NN)cc2n2ccccc12	-6.7	0.8	26.4*	109.9	16.7	6.3
CNC(=O)c1ccsc1NC(=O)c1ccc(S(=O)(=O)N2CCCc3ccccc32)cc1	56.7*	-0.7	-4.7	108.3	2.6	3.3
CC(=O)Nc1nc(-c2ccc(Cl)cc2)nc(C)c1C(C)=O	-8.4	1.1	5.4	106.1	72.6	-2.6
CN(C)CCCN(C(=O)c1ccc(S(=O)(=O)N2CCOCC2)cc1)c1nc2ccc(F)cc2s1	64.9*	-17.2	6.1	90.1	22.2	-0.8
CCc1ccccc1NC(=O)c1ccc([N+](=O)[O-])s1	59.7*	-1.3	6.3	104.6	?	-1.0
O=C1NC[C@H](CCCCN2C[C@H](Cc3ccccc3)N(CCC3CCCCC3)C(=O)C2=O)N(CCC2CCCCC2)C1=O	/	/	-11.6	/	/	/

Screening results: PubChem BioAssay, several laboratories
